Data: paper PMC3722612 (Archives of biochemistry and biophysics, 2013)

How the values were obtained:
[1] = test system: WeeI; assay: continuous DTNB; assay type: biochemical, Acinetobacter baumannii; details: AcCoA saturating, 5 mM MgCl2, 50 mM HEPES pH 7.4, 25 °C
In short: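 AcCoA and UDP-4-amino varied separately, the other held saturating; AcCoA Km taken at 4 mM UDP-4-amino. Initial rates from the linear portion over 5 min; duplicates; background without UDP-4-amino subtracted.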

[2] = target: WeeH (Acinetobacter baumannii, UniProt V5RC66); assay: radioactive transfer to Und-P, organic extraction; assay type: biochemical; details: undecaprenyl phosphate, 50 mM MgCl2, 30 mM Tris-acetate pH 8.0, 1% Triton X-100, 3% DMSO, 25 °C
[3] = test system: CC(=O)SCCNC(=O)CCNC(=O)[C@H](O)C(C)(C)COP(=O)(O)OP(=O)(O)OC[C@H]1O[C@@H](n2cnc3c(N)ncnc32)[C@H](O)[C@@H]1OP(=O)(O)O; assay: purified protein; details: conditions not stated separately for this enzyme
[4] = test system: CC(=O)N[C@H]1[C@@H](OP(=O)(O)OP(=O)(O)OC[C@H]2O[C@@H](n3ccc(=O)[nH]c3=O)[C@H](O)[C@@H]2O)O[C@H](C)[C@@H](N)[C@@H]1O; assay: purified protein; details: conditions not stated separately for this enzyme
[5] = test system: N[C@@H](CCC(=O)O)C(=O)O; assay: purified protein; details: conditions not stated separately for this enzyme
[6] = test system: CC(=O)N[C@H]1[C@@H](OP(=O)(O)OP(=O)(O)OC[C@H]2O[C@@H](n3ccc(=O)[nH]c3=O)[C@H](O)[C@@H]2O)O[C@H](C)C(=O)[C@@H]1O; assay: purified protein; details: conditions not stated separately for this enzyme

Row | Compound | Km [3] [µM] | kcat [3] [s⁻¹] | kcat/Km [3] [M⁻¹ s⁻¹] | Km [4] [µM] | kcat [4] [s⁻¹] | kcat/Km [4] [M⁻¹ s⁻¹] | further results
1 | CC(=O)N[C@H]1[C@@H](OP(=O)(O)OP(=O)(O)OC[C@H]2O[C@@H](n3ccc(=O)[nH]c3=O)[C@H](O)[C@@H]2O)O[C@H](C)[C@@H](N)[C@@H]1O [UDP-4-amino, UDP-2-acetamido-4-amino-2,4,6-trideoxy-α-D-glucose] | – | – | – | – | – | – | Km [1]: 4300 ± 140 µM
2 | CC(=O)N[C@H]1[C@@H](OP(=O)(O)OP(=O)(O)OC[C@H]2O[C@@H](n3ccc(=O)[nH]c3=O)[C@H](O)[C@@H]2O)O[C@H](C)[C@@H](NC(C)=O)[C@@H]1O [UDP-diNAcBac, UDP-2,4-diacetamido-2,4,6-trideoxy-α-D-glucose] | – | – | – | – | – | – | radioactive transfer to Und-P, organic extraction [2]: This phosphoglycosyltransferase exhibited clear selectivity for UDP-diNAcBac over all other UDP-sugars
3 | PglB-ATD (Neisseria gonorrhoeae FA 1090) | 338 ± 47 | 2300 ± 110 | 6.9e+06 | 192 ± 26 | 2000 ± 82 | 1e+07 | –
4 | PglD (Campylobacter jejuni subsp. jejuni NCTC 11168 = ATCC 700819) | 194 ± 30 | 11000 ± 500 | 5.5e+07 | 311 ± 23 | 12000 ± 380 | 4e+07 | –
5 | PglE (Campylobacter jejuni subsp. jejuni NCTC 11168 = ATCC 700819) | – | – | – | – | – | – | Km [5]: 11,000 ± 340 μM; kcat [5]: 0.028 ± 0.0003 s⁻¹; kcat/Km [5]: 2.6 M⁻¹ s⁻¹; Km [6]: 366 ± 57 µM; kcat [6]: 2.4 ± 0.1 s⁻¹; kcat/Km [6]: 6600 M⁻¹ s⁻¹
